High-throughput results (PubChem)
In the library only some 1.5% were active in any assay of this set; here they are far more common.
RAD54 branch = blocks human RAD54 Holliday junction branch migration | Q92698 | inhibition, % at 10.4 µM | actives 0.14% (n = 360,000) | FAM/BHQ fluorescence | AID 602329;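 active = mean normalized replicate activity at least 40 and at least half of replicates scoring 40 or more; inconclusive = only one of the two criteria met; inactive = mean below 40 and under half of replicates reaching 40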;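 also: inhibitors cause a drop in the FAM fluorescence signal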
S100A4 MyoIIA = blocks human S100A4 binding to myosin IIA peptide; P26447; S100A4/TAMRA-MyoIIA peptide fluorescence polarization; inhibition, % at 10.7 µM; actives 0.14% (n = 360,000); AID 652163;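 active = mean inhibition of at least 70% across replicates, with every replicate also reaching that level; inconclusive = mean inhibition reaches 70% but some replicates fall short; inactive = mean inhibition below 70%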
Target sequence (P26447 whole entry, looked up): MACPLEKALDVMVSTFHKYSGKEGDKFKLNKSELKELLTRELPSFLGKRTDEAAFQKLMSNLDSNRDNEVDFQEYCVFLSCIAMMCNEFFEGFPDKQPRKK
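incubation = readout 5 min after mixing, signal stable up to 60 min | system = S100A4 monomer protein | buffer or medium = HEPES pH 7.2 with CaCl2, KCl, NaCl, DTT, Triton | benchmarks = neutral control DMSO, positive control TFP | also added = fluorescent myosin IIA peptide, 5 nM | compound dosing = one concentration per compound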
MLL AF4-AF9 inh = inhibitors of human MLL-AF4/AF9 interaction | AID 651704 | inhibition, % at 10 µM | actives 0.47% (n = 350,000) | AlphaScreen, biotin-AF4 peptide binding to FLAG-AF9;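 active = every replicate reaching a set inhibition limit, whatever the replicate mean, cut at about 25% in these data; inconclusive = mean inhibition reaches that limit but some replicates miss it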
Target sequence (P42568 whole entry, looked up): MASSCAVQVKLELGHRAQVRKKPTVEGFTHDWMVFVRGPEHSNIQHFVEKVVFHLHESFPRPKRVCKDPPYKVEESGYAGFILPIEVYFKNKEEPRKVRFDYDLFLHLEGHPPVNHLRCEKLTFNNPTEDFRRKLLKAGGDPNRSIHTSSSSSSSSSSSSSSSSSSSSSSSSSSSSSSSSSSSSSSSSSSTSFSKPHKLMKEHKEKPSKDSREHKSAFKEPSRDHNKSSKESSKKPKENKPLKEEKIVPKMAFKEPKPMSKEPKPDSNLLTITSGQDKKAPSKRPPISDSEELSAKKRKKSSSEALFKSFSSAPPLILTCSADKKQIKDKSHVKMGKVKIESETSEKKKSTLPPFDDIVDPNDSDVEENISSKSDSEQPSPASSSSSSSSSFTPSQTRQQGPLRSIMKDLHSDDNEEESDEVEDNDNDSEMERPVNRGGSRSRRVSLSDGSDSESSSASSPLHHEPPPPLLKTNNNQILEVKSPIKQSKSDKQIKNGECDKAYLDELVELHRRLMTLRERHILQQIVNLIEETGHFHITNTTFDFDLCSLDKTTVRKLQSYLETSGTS
RAD52 inh = inhibitors of human RAD52 DNA annealing | P43351 | recombinant RAD52 DNA annealing, FRET fluorescence | inhibition, % at 18.7 µM | actives 0.46% (n = 360,000);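 active = every replicate showing at least 50% inhibition; inconclusive = mean inhibition at least 50% but not in every replicate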
dFosB act = activators of mouse delta FosB homodimer; P13346; purified delta FosB, TAMRA-CDK5 oligo fluorescence polarization; percent of positive-control signal above neutral wells; activation, % at 25 µM; actives 0.99% (n = 340,000);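 active = mean activation above about 17%, with every replicate also reaching it, limit read from the data, passing the limit was not always enough; inconclusive = only one of the two conditions met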
Large screens that a line does not name were inactive; ! = a repeat was not active.

CCc1ccc(S(=O)(=O)/N=C2\C=C(Nc3ccc(C(=O)O)cc3)C(=O)c3ccccc32)cc1	MLL AF4-AF9 inh 28
C[C@H](O)C#Cc1cnc2c(c1)C(=O)N([C@H](C)CO)C[C@@H](C)[C@H](CN(C)C(=O)c1ccccc1)O2	none (no result: dFosB act)
Cc1ccc(C2(CCNCc3ccc(N(C)C)cc3)CCOC(C(C)C)C2)cc1 (stereo unspecified)	MLL AF4-AF9 inh 40 (no result: RAD54 branch)
CNC[C@@H]1Oc2ccc(NC(=O)Nc3cccc4ccccc34)cc2C(=O)N([C@H](C)CO)C[C@@H]1C	S100A4 MyoIIA 137 (no result: dFosB act)
CCc1ccc(C2c3[nH]c4ccccc4c3CCN2C(=O)CN2CCN(CC)CC2)cc1 (stereo unspecified)	MLL AF4-AF9 inh 31 (no result: RAD54 branch)
N#C[C@H]1[C@@H](c2ccccc2-c2ccccc2F)[C@@H](CO)N1C(=O)C1CCOCC1	none (no result: RAD54 branch, dFosB act)
O=C(CNC(=O)c1ccccc1Br)N/N=C/c1cc(Br)ccc1O	dFosB act 32
O=C(Cn1nnc(-c2ccccc2)n1)Nc1cccc(S(=O)(=O)N2CCOCC2)c1	none
Nc1cc(-c2ccncc2)c[nH]c1=O	S100A4 MyoIIA 152!
O=C(N/N=C/c1cccc2cccnc12)c1ccccc1O	none
COc1cc(C(=O)Nc2ccc(-c3nc4cc(C)ccc4o3)c(O)c2)cc(OC)c1OC	dFosB act 27 (no result: S100A4 MyoIIA, MLL AF4-AF9 inh, RAD52 inh)
N=c1n(CC(=O)c2ccc(Br)s2)c2ccccc2n1Cc1ccccc1	dFosB act 25
Cc1ccc2nc(NC(=O)c3ccc(N4C(=O)CCC4=O)cc3)sc2c1	none (no result: RAD54 branch)
COc1ccc(NC(=O)N(C)C[C@@H]2Oc3ccc(NS(=O)(=O)c4c(C)noc4C)cc3CC(=O)N([C@@H](C)CO)C[C@@H]2C)cc1	none (no result: dFosB act)
C[C@@H]1CN([C@H](C)CO)C(=O)c2cc(N(C)C)ccc2O[C@H]1CN(C)C(=O)Nc1ccc(C(F)(F)F)cc1	none (no result: dFosB act)
CCN1/C(=C/c2ccc3cc(C)cc(C)c3[n+]2CC)Sc2cc(C)ccc21	MLL AF4-AF9 inh 28
C#CCOCCOCCOCCNc1nc(N2CCN(C(=O)CCCCCCCCCCNC(=O)Cn3cc(CCCCCN)nn3)CC2)nc(N2CCN(C(=O)CCCCCCCCCCNC(=O)[C@@H](CCSC)n3cc(CCO)nn3)CC2)n1	RAD52 inh 52 (no result: MLL AF4-AF9 inh)
COc1ccccc1NC(=O)N1CCCCN2[C@@H](CO)[C@H](c3ccc(-c4ccccc4)cc3)[C@@H]2C1	RAD52 inh 67.2 (no result: dFosB act)
O=C(c1ccccn1)N1C[C@@H]2[C@H](c3ccccc31)[C@H](CO)N2C(=O)c1ccccn1	none (no result: S100A4 MyoIIA, MLL AF4-AF9 inh, RAD52 inh, dFosB act)
COc1ccccc1NC(=O)N1CCCCN2[C@H](CO)[C@H](c3ccc(-c4ccccc4)cc3)[C@H]2C1	RAD52 inh 51.7 (no result: dFosB act)
COc1ccccc1NC(=O)N1CCCCN2[C@@H](CO)[C@@H](c3ccc(-c4ccccc4)cc3)[C@@H]2C1	RAD52 inh 50.4 (no result: dFosB act)
NC(=O)c1ccc(-c2nnn(CC(=O)Nc3cccc(S(=O)(=O)N4CCCC4)c3)n2)cc1	dFosB act 110
CO[C@@H]1CN(C)C(=O)c2cc(NS(=O)(=O)c3cccc(F)c3)ccc2OC[C@@H](C)NC[C@H]1C	none (no result: dFosB act)
Cc1ccc(CN2CCN(CC(=O)N3CCC(C(N)=O)CC3)C2=O)cc1	MLL AF4-AF9 inh 41
COc1cccc(-c2ccc3c(c2)[C@@H]2[C@@H](CCN2C(=O)C2CCCCC2)[C@H](CO)N3)c1	MLL AF4-AF9 inh 36 (no result: RAD54 branch, dFosB act)
O=C(c1cccnc1)N1CC(=O)N2[C@H](CO)[C@@H](c3ccc(-c4ccc(F)cc4)cc3)[C@H]2C1	none (no result: RAD54 branch, dFosB act)
CCC(/C=C1\Oc2ccc(OC)cc2N1C)=C\c1sc2ccccc2[n+]1CCCS(=O)(=O)[O-]	dFosB act 26
O=C(C[C@@H]1CC[C@@H](NC(=O)CC2CC2)[C@H](CO)O1)NCc1ccc(Cl)cc1	S100A4 MyoIIA 135 (no result: dFosB act)
O=C(C[C@H]1CC[C@H]2[C@@H](COC[C@@H](O)CN2Cc2nccs2)O1)NCc1ccccc1F	none (no result: dFosB act)
CO[C@@H]1CN(C)C(=O)c2cc(NS(=O)(=O)c3cn(C)cn3)ccc2OC[C@H](C)N(C)C[C@@H]1C	none (no result: S100A4 MyoIIA, MLL AF4-AF9 inh, RAD52 inh, dFosB act)
COc1ccc(C#Cc2ccc([C@H]3[C@H]4CN(C(=O)Nc5ccccc5)CCCCN4[C@H]3CO)cc2)cc1	S100A4 MyoIIA 119 (no result: dFosB act)
Fc1ccc(-c2cc3nc(-c4ccccc4)cc(N4CCN(CCN5CCOCC5)CC4)n3n2)cc1	dFosB act 20 (no result: S100A4 MyoIIA, MLL AF4-AF9 inh, RAD52 inh)
CCCC(=O)Nc1ccc2c(c1)C(=O)N(C)[C@@H]1CC[C@@H](CC(=O)NCCOC)O[C@H]1CO2	none (no result: S100A4 MyoIIA, MLL AF4-AF9 inh, RAD52 inh, dFosB act)
O=C(C1CCCC1)N1CC[C@@H]2[C@@H](CO)Nc3ccc(-c4cccc(F)c4)cc3[C@@H]21	MLL AF4-AF9 inh 25 (no result: RAD54 branch, dFosB act)
CCC(=O)Nc1ccc2c(c1)C(=O)N(C)C[C@H](OC)[C@@H](C)CN(Cc1ccccc1C(=O)O)[C@@H](C)CO2	none (no result: dFosB act)
CC(C)NC(=O)N(C)C[C@@H]1Oc2ccc(NC(=O)CCCN(C)C)cc2C(=O)N([C@@H](C)CO)C[C@@H]1C	none (no result: dFosB act)
COc1cccc(/C=N\NC(=O)c2ccc(Cn3cc(Br)c([N+](=O)[O-])n3)o2)c1O	dFosB act 24 (no result: RAD54 branch)
CCNC(=O)[C@@H]1[C@@H](CO)[C@@H]2Cn3c(ccc(-c4ccc(OC)cc4)c3=O)[C@H]1N2S(C)(=O)=O	none (no result: dFosB act)
CCC(=O)N1CC2(CCN(Cc3ccncc3)CC2)c2c(n(C)c3cc(OC)ccc23)[C@@H]1CO	none (no result: RAD54 branch, S100A4 MyoIIA, RAD52 inh, dFosB act)
COc1ccc2c3c([nH]c2c1)[C@@H](CO)N(C(=O)CN(C)C)CC31CN(Cc2ccccc2)C1	RAD52 inh 60 (no result: RAD54 branch, dFosB act)
COc1cccc(-c2ccc3c(c2)[C@@H]2[C@@H](CCN2C(=O)C2CCCC2)[C@H](CO)N3)c1	MLL AF4-AF9 inh 32 (no result: RAD54 branch, dFosB act)
COc1ccc(NC(=O)N(C)C[C@@H]2OCCCC[C@@H](C)Oc3ccc(NC(=O)Nc4cccc5ccccc45)cc3C(=O)N([C@@H](C)CO)C[C@@H]2C)cc1	none (no result: S100A4 MyoIIA, MLL AF4-AF9 inh, RAD52 inh, dFosB act)
CCCNC(=O)Nc1ccc2c(c1)OC[C@@H](C)N(CCC(F)(F)F)C[C@H](C)[C@H](OC)CN(C)C2=O	none (no result: dFosB act)
C[C@H]1CN([C@@H](C)CO)C(=O)c2cccc(NS(C)(=O)=O)c2O[C@@H]1CN(C)Cc1ccc(C(=O)O)cc1	none (no result: dFosB act)
CC(C)C#Cc1cnc2c(c1)C(=O)N([C@@H](C)CO)C[C@@H](C)[C@@H](CN(C)C(=O)Nc1ccccc1F)O2	none (no result: dFosB act)
CCC(=O)N1[C@H](C(=O)N[C@H](C)c2ccccc2)[C@@H](CO)[C@@H]2Cn3c(cccc3=O)[C@@H]21	none (no result: RAD54 branch, dFosB act)
C[C@@H]1CCCCO[C@H](CN(C)C(=O)Nc2ccc(C(F)(F)F)cc2)[C@@H](C)CN([C@@H](C)CO)C(=O)c2cc(NC(=O)Cc3ccccc3)ccc2O1	none (no result: S100A4 MyoIIA, MLL AF4-AF9 inh, RAD52 inh, dFosB act)
COc1cccc(-c2nn(C)c3sc(C(=O)NCCCN(C)Cc4ccccc4)cc23)c1	none
CC(C)(C)OC(=O)C[C@H]1C/C=C\C[C@H](CC(=O)N[C@H](CO)Cc2ccccc2)C(=O)N[C@H](Cc2ccccc2)COC1=O	S100A4 MyoIIA 108
O=[N+]([O-])c1ccc(N2CCN(C(=S)NCc3ccc(Cl)cc3)CC2)cc1	MLL AF4-AF9 inh 34 (no result: RAD54 branch)
CC(=O)N1CCCCN2[C@@H](CO)[C@H](c3ccc(-c4cccc(C(=O)N(C)C)c4)cc3)[C@@H]2C1	S100A4 MyoIIA 102.5 (no result: dFosB act)
